Test results: ChEMBL document CHEMBL4251599, “Synthesis and biological evaluation of coumarin derivatives containing imidazole skeleton as potential antibacterial agents” (Eur J Med Chem, 2018)
≈ marks a conversion by molar mass, not a printed value.

Assays:
Type in all cases: functional
Flavobacterium columnare [1] = experiment: Antibacterial activity against Flavobacterium columnare FC-G1 after 24 hrs by two fold serial dilution method; conditions: FC-G1, 24 h
Outline: (§1)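 Broth two-fold serial dilution per CLSI, in nutrient broth. Inoculum from 24 h cultures at 28 ± 1 °C, adjusted in saline to 1×10^7-2×10^7 cfu/mL, then diluted to 1×10^5-2×10^5 cfu/mL. Test range 256 down to 0.50 µM and lower. Tubes held 24 h at 28 ± 1 °C. MIC read visually. Enrofloxacin and norfloxacin served as standards.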

Streptococcus agalactiae [2] = experiment: Antibacterial activity against Streptococcus agalactiae WB1445 after 24 hrs by two fold serial dilution method; conditions: WB1445, 24 h; outline: as §1
Flavobacterium columnare [3] = experiment: Bactericidal activity against Flavobacterium columnare FC-G1 incubated for 24 hrs followed by re-plating on nutrient agar and measured after overnight incubation by two fold serial dilution method; conditions: FC-G1, 24 h
Outline: (§2)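 After the MIC read, 100 µl from every tube without visible growth was spread on nutrient agar lacking compound. Plates were incubated overnight at 28 ± 1 °C. MBC was taken as the lowest concentration killing >99.9% of the initial population, seen as no growth on agar.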

Streptococcus agalactiae [4] = experiment: Bactericidal activity against Streptococcus agalactiae WB1445 incubated for 24 hrs followed by re-plating on nutrient agar and measured after overnight incubation by two fold serial dilution method; conditions: WB1445, 24 h; outline: as §2
Escherichia coli [5] = experiment: Antibacterial activity against Escherichia coli ATCC 35150 after 24 hrs by two fold serial dilution method; conditions: ATCC 35150, 24 h; outline: as §1
Staphylococcus aureus [6] = experiment: Antibacterial activity against Staphylococcus aureus ATCC 29213 after 24 hrs by two fold serial dilution method; conditions: ATCC 29213, 24 h; outline: as §1
Escherichia coli [7] = experiment: Bactericidal activity against Escherichia coli ATCC 35150 incubated for 24 hrs followed by re-plating on nutrient agar and measured after overnight incubation by two fold serial dilution method; conditions: ATCC 35150, 24 h; outline: as §2
Staphylococcus aureus [8] = experiment: Bactericidal activity against Staphylococcus aureus ATCC 29213 incubated for 24 hrs followed by re-plating on nutrient agar and measured after overnight incubation by two fold serial dilution method; conditions: ATCC 29213, 24 h; outline: as §2

Row | Compound | MIC (Flavobacterium columnare [1]) | MIC (Streptococcus agalactiae [2]) | MBC (Flavobacterium columnare [3]) | MBC (Streptococcus agalactiae [4]) | MIC (Escherichia coli [5]) | MIC (Staphylococcus aureus [6]) | MBC (Escherichia coli [7]) | MBC (Staphylococcus aureus [8])
1 | NCCCCCCCCOc1ccc2ccc(=O)oc2c1 | > 256 µM | > 256 µM | > 256 µM | > 256 µM | – | – | – | –
2 | O=c1ccc2ccc(OCCCCCCCCn3cnc4ccccc43)cc2o1 | 8 µM (≈ 3.12 µg/mL) | 256 µM (≈ 100 µg/mL) | 32 µM (≈ 12.5 µg/mL) | 512 µM (≈ 200 µg/mL) | > 256 µM | 32 µM (≈ 12.5 µg/mL) | > 256 µM | 128 µM (≈ 50 µg/mL)
3 | O=c1ccc2ccc(OCCCCn3ccnc3-c3ccccc3)cc2o1 | > 256 µM | > 256 µM | > 256 µM | > 256 µM | 32 µM (≈ 11.5 µg/mL) | > 256 µM | 128 µM (≈ 46.1 µg/mL) | > 256 µM
4 | Cc1cc(=O)oc2cc(OCCCCCCCCn3ccnc3C)ccc12 | 4 µM (≈ 1.47 µg/mL) | 16 µM (≈ 5.9 µg/mL) | 8 µM (≈ 2.95 µg/mL) | 16 µM (≈ 5.9 µg/mL) | > 256 µM | 64 µM (≈ 23.6 µg/mL) | > 256 µM | 256 µM (≈ 94.3 µg/mL)
5 | O=c1ccc2ccc(OCCCCCCn3ccnc3)cc2o1 | 64 µM (≈ 20 µg/mL) | > 256 µM | 128 µM (≈ 40 µg/mL) | > 256 µM | 32 µM (≈ 10 µg/mL) | 64 µM (≈ 20 µg/mL) | 64 µM (≈ 20 µg/mL) | 64 µM (≈ 20 µg/mL)
6 | O=c1ccc2ccc(OCCCCCCBr)cc2o1 | > 256 µM | > 256 µM | > 256 µM | > 256 µM | > 256 µM | > 256 µM | > 256 µM | > 256 µM
7 | O=c1ccc2ccc(OCCCCCCCCn3cccn3)cc2o1 | > 256 µM | > 256 µM | > 256 µM | > 256 µM | – | – | – | –
8 | O=c1ccc2ccc(OCCBr)cc2o1 | > 256 µM | > 256 µM | > 256 µM | > 256 µM | > 256 µM | > 256 µM | > 256 µM | > 256 µM
9 | O=c1ccc2ccc(OCCn3ccnc3)cc2o1 | > 256 µM | > 256 µM | > 256 µM | > 256 µM | 128 µM (≈ 32.8 µg/mL) | > 256 µM | 256 µM (≈ 65.6 µg/mL) | > 256 µM
10 | O=c1ccc2ccc(OCCCCCCCCN3CCCCC3)cc2o1 | > 256 µM | > 256 µM | > 256 µM | > 256 µM | – | – | – | –
11 | O=c1ccc2ccc(OCCCCCCCCBr)cc2o1 | > 256 µM | > 256 µM | > 256 µM | > 256 µM | > 256 µM | > 256 µM | > 256 µM | > 256 µM
12 | Cc1cn(CCCCOc2ccc3ccc(=O)oc3c2)cn1 | > 256 µM | > 256 µM | > 256 µM | > 256 µM | 16 µM (≈ 4.77 µg/mL) | > 256 µM | 32 µM (≈ 9.55 µg/mL) | > 256 µM
13 | O=c1ccc2ccc(OCCn3ccnc3-c3ccccc3)cc2o1 | > 256 µM | > 256 µM | > 256 µM | > 256 µM | 128 µM (≈ 42.5 µg/mL) | > 256 µM | 512 µM (≈ 170 µg/mL) | > 256 µM
14 | Cc1cn(CCCCCCCCOc2ccc3c(C)cc(=O)oc3c2)cn1 | 8 µM (≈ 2.95 µg/mL) | 8 µM (≈ 2.95 µg/mL) | 16 µM (≈ 5.9 µg/mL) | 32 µM (≈ 11.8 µg/mL) | > 256 µM | 32 µM (≈ 11.8 µg/mL) | > 256 µM | 256 µM (≈ 94.3 µg/mL)
15 | O=c1ccc2ccc(OCCCCCCn3ccnc3-c3ccccc3)cc2o1 | > 256 µM | > 256 µM | > 256 µM | > 256 µM | > 256 µM | > 256 µM | > 256 µM | > 256 µM
16 | O=c1ccc2ccc(OCCCCCCCCCCBr)cc2o1 | > 256 µM | > 256 µM | > 256 µM | > 256 µM | > 256 µM | > 256 µM | > 256 µM | > 256 µM
17 | Cc1cc(=O)oc2cc(OCCCCCCCCBr)ccc12 | > 256 µM | > 256 µM | > 256 µM | > 256 µM | > 256 µM | > 256 µM | > 256 µM | > 256 µM
18 | O=c1ccc2ccc(OCCCCn3cnc4ccccc43)cc2o1 | > 256 µM | > 256 µM | > 256 µM | > 256 µM | 8 µM (≈ 2.68 µg/mL) | 32 µM (≈ 10.7 µg/mL) | 64 µM (≈ 21.4 µg/mL) | 256 µM (≈ 85.6 µg/mL)
19 | O=c1ccc2ccc(OCCCCCCCCn3ccnc3-c3ccccc3)cc2o1 | > 256 µM | > 256 µM | > 256 µM | > 256 µM | > 256 µM | > 256 µM | > 256 µM | > 256 µM
20 | O=c1ccc2ccc(OCCCCCCn3cnc4ccccc43)cc2o1 | 32 µM (≈ 11.6 µg/mL) | 32 µM (≈ 11.6 µg/mL) | 128 µM (≈ 46.4 µg/mL) | 128 µM (≈ 46.4 µg/mL) | > 256 µM | 32 µM (≈ 11.6 µg/mL) | > 256 µM | 256 µM (≈ 92.8 µg/mL)
21 | O=c1ccc2ccc(OCCCCn3ccnc3)cc2o1 | > 256 µM | > 256 µM | > 256 µM | > 256 µM | 128 µM (≈ 36.4 µg/mL) | 64 µM (≈ 18.2 µg/mL) | 256 µM (≈ 72.8 µg/mL) | 256 µM (≈ 72.8 µg/mL)
22 | O=c1ccc2ccc(OCCCCBr)cc2o1 | > 256 µM | > 256 µM | > 256 µM | > 256 µM | > 256 µM | > 256 µM | > 256 µM | > 256 µM
23 | O=c1ccc2ccc(OCCn3cnc4ccccc43)cc2o1 | > 256 µM | > 256 µM | > 256 µM | > 256 µM | 128 µM (≈ 39.2 µg/mL) | 64 µM (≈ 19.6 µg/mL) | 256 µM (≈ 78.4 µg/mL) | 256 µM (≈ 78.4 µg/mL)
24 | Cc1cc(=O)oc2cc(OCCCCCCCCn3cncn3)ccc12 | 16 µM (≈ 5.69 µg/mL) | 32 µM (≈ 11.4 µg/mL) | 64 µM (≈ 22.7 µg/mL) | 64 µM (≈ 22.7 µg/mL) | > 256 µM | 32 µM (≈ 11.4 µg/mL) | > 256 µM | 256 µM (≈ 91 µg/mL)
25 | O=c1ccc2ccc(OCCCCCCCCN3CCNCC3)cc2o1 | > 256 µM | > 256 µM | > 256 µM | > 256 µM | – | – | – | –
26 | CCN1CCN(c2cc3c(cc2F)c(=O)c(C(=O)O)cn3C2CC2)CC1 [ENROFLOXACIN] | 2 µM (≈ 0.719 µg/mL) | 8 µM (≈ 2.88 µg/mL) | 2 µM (≈ 0.719 µg/mL) | 16 µM (≈ 5.75 µg/mL) | 1 µM (≈ 0.359 µg/mL) | 2 µM (≈ 0.719 µg/mL) | 2 µM (≈ 0.719 µg/mL) | 4 µM (≈ 1.44 µg/mL)
27 | Cc1cn(CCOc2ccc3ccc(=O)oc3c2)cn1 | > 256 µM | > 256 µM | > 256 µM | > 256 µM | 16 µM (≈ 4.32 µg/mL) | > 256 µM | 64 µM (≈ 17.3 µg/mL) | > 256 µM
